KCNK3 block: human KCNK3 channel inhibitors, primary screen, CHO cells, FluxOR thallium flux, B-score. Potassium channel subfamily K member 3 (Homo sapiens), O14649. B-score at 10 µM. actives 0.84% (n = 340,000). AID 602410, 2012. FluxOR fluorescence; active compounds read low;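 active = B-score under library mean minus 4 SD, starting fluorescence ratio at most library mean plus 5 SD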;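 note: more negative B-score means stronger inhibition of thallium flux through KCNK3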
Kir21 block: inhibitors of mouse Kir2.1 inward-rectifier potassium channel; HEK293-Kir2.1, FluxOR thallium flux fluorescence; active compounds read low; B-score at 10 µM; actives 0.85% (n = 310,000); AID 1672, 2009;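 active = fluorescence ratio B-score at or below minus 3 SD of library scores, with starting-brightness B-score within 2 SD, cut at about -4.2 in these data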;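 note: channel flux triggered by added potassium and thallium sulfate stimulus; B-score of peak minus minimum fluorescence over baseline after thallium stimulus; more negative B-score means stronger Kir2.1 block with less thallium influx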
Target sequence (P35561 whole entry, looked up): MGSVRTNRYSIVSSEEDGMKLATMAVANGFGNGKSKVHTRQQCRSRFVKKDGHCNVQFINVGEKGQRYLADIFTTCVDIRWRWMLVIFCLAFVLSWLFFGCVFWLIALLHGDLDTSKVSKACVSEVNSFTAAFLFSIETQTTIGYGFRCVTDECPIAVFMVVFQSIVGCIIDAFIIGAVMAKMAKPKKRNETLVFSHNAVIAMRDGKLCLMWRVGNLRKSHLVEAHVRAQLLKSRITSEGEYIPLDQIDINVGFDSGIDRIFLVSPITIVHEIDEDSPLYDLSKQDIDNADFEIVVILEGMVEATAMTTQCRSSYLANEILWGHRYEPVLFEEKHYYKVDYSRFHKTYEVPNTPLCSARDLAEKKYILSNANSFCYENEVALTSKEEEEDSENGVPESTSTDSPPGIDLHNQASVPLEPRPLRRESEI
KCNQ1 act: potentiators or activators of KCNQ1 channel, primary screen, cell-based, thallium flux, high-throughput; AID 2648, 2010; B-score at 10 µM; actives 0.35% (n = 310,000); Potassium voltage-gated channel subfamily KQT member 1 (Homo sapiens), P51787; CHO-K1 KCNQ1, thallium flux FluxOR fluorescence; active compounds read high;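 active = fluorescence ratio B-score, a plate-corrected score, at least three library SD, with initial intensity B-score within 5 SD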
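Medium – assay buffer, equal DMSO in all wells · Material – CHO-K1 cell line with stable KCNQ1 potassium channel expression · Signal – kinetic FluxOR thallium fluorescence, 10-s 1-Hz baseline, 110-s post-stimulus read · Compound – single concentration per compound, DMSO matched to controls · Schedule – 37 °C overnight plating, 90-min dark dye load, 20-min compound pretreatment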
KCNQ1 block: inhibitors of human KCNQ1 channel, primary screen, cell-based, thallium flux, high-throughput. Potassium voltage-gated channel subfamily KQT member 1 (Homo sapiens), P51787. CHO-K1 KCNQ1, FluxOR thallium flux fluorescence; active compounds read high. B-score at 10 µM. actives 1.3% (n = 310,000). AID 2642, 2010;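 active = compounds whose thallium flux B-score, printed positive for inhibition, exceeds three library SD while starting fluorescence stays within three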;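 note: channel opened by potassium depolarization with thallium stimulus after 20 min compound exposure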
KCNK9 inh-1: KCNK9 potassium channel inhibitors, primary screen, HEK293 cells, thallium flux; actives 1.2% (n = 310,000); B-score at 10 µM; AID 488922, 2010; Potassium channel subfamily K member 9 (Homo sapiens), Q9NPC2; FluxOR thallium flux fluorescence; active compounds read low;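 active = ratio B-score over 3 SD below the library mean, with starting fluorescence within 5 SD of its mean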;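 note: negative B-score means less thallium flux so channel inhibition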
hERG rescue: hERG rescue from dofetilide block, primary screen, cell-based, CHO-hERG, FluxOR thallium flux, dofetilide IC70 | activation (rescue from dofetilide block), less the hit threshold, % at 10 µM | actives 0.51% (n = 310,000) | AID 1511, 2009 | Voltage-gated inwardly rectifying potassium channel KCNH2 (Homo sapiens), Q12809 | dofetilide IC70 present;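 active = activation above the mean of controls blocked by dofetilide plus 5 SD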;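 note: thallium influx through hERG after potassium depolarization seen as dye fluorescence rise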
hERG ctr: hERG channel inhibition, counter-screen for Kir2.1 inhibitor project, cell-based, thallium flux; shares compounds with Kir21 block; hERG-expressing cells; inhibition, % at 10 µM; actives 20% (n = 320); AID 2236, 2010;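 note: host cells are CHO cells stably expressing hERG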
KCNK9 inh-2: KCNK9 channel inhibition, selectivity assay for Kir2.1 inhibitor project, cell-based; AID 2329, 2010; shares compounds with Kir21 block; actives 5% (n = 320); inhibition, % at 10 µM; KCNK9-expressing cells, ion flux inhibition
Kir21 ephys inh: mouse Kir2.1 channel blockers, Kir2.1 inhibitor project, cell-based, secondary, automated electrophysiology; shares compounds with Kir21 block; Kir2.1 cells, automated patch-clamp current inhibition; inhibition, % at 25 µM; actives 71% (n = 320); AID 463252, 2010
Of the large screens only hits and unclear results are named; the others gave an inactive call (follow-up assays come after a bar, where shown). A selection: hits, their analogues and other compounds. The true share with any hit is near 3.8%. Unless noted, the rule behind the calls is not given here.

CCCCc1cc(=O)oc2cc(OCC(=O)Nc3cccnc3)c(Cl)cc12	none
CCn1c(CNC(=O)C2CCCCC2)cc2cc(C)ccc21	none
O=C1C([N+](=O)[O-])=C(O)c2cccc3cccc1c23	none (no result: KCNK3 block)
CCOc1c(O)ccc(/C=C2\SC(=S)NC2=O)c1[N+](=O)[O-]	none
CCOC(=O)C(NS(=O)(=O)c1ccc(Br)cc1)C(C)C (stereo not drawn)	Kir21 block -8.5 | hERG ctr inactive | KCNK9 inh-2 inactive | Kir21 ephys inh 49.2%
CCCNC(=O)c1ccc(N2CCC3(CC2)CC(c2cccc(Br)c2)=NO3)c(NC(=O)c2cccc(C)c2)c1	none
CCN1/C(=C/c2ccc3cc(C)cc(C)c3[n+]2CC)Sc2cc(C)ccc21	none (no result: Kir21 block, KCNQ1 act, KCNQ1 block, KCNK9 inh-1, hERG rescue)
Cn1c(=O)c2c(nc(Cc3ccc(N)cc3)n2C)n(C)c1=O	none
C/C(=N/NS(=O)(=O)c1ccc(C(C)(C)C)cc1)c1ccc2c(c1)OCO2	none
CC(=O)Nc1ccc(NC(=O)C(C)Oc2ccccc2C(=O)NCc2ccccc2)cc1 (stereo not drawn)	none (no result: Kir21 block, KCNQ1 act, KCNQ1 block, KCNK9 inh-1, hERG rescue)
C=CCNc1nc(NCc2ccccc2)c(C#N)c2c1CN(C)CC2	Kir21 block -6.8 | hERG ctr 64% | KCNK9 inh-2 inactive | Kir21 ephys inh 1.6%
CCOC(=O)N1CCN(C(=O)CNC2CCCCCCC2)CC1	none
CCOc1cc(C=NN=C2c3ccccc3-c3ccccc32)ccc1O	none (no result: Kir21 block, KCNQ1 act, KCNQ1 block, KCNK9 inh-1, hERG rescue)
Cn1c(-c2ccc(F)cc2)cnc1NCc1ccc(F)cc1	Kir21 block -10.2 | hERG ctr inactive | KCNK9 inh-2 inactive | Kir21 ephys inh 59.9%
O=C(CCCN1C(=O)/C(=C\c2ccccc2)SC1=S)Nc1cccc(C(=O)O)c1	none
CCOc1cc(C)c(Cl)cc1S(=O)(=O)NCc1ccco1	Kir21 block -8 | hERG ctr inactive | KCNK9 inh-2 inactive | Kir21 ephys inh 31%
NS(=O)(=O)c1ccc(CCNCc2ccccc2OCc2ccc(Cl)cc2)cc1	Kir21 block -8.2 | hERG ctr 65% | KCNK9 inh-2 inactive | Kir21 ephys inh 31%
O=C(CNC(=O)Cc1ccccc1)NCc1cccc(C(F)(F)F)c1	none
CCN(CC)c1nc2c(c(=O)n(C)c(=O)n2C)n1CC(=O)c1ccccc1	none
[S-]C(=Nc1ccc(Cl)cc1)N[n+]1ccccc1	none
CCc1nc2ccc(Cc3ccc4nc(CC)[nH]c4c3)cc2[nH]1	none
COc1ccccc1/C=N/Nc1cc(C)nc2ccc(C)cc12	none
COc1ccc(Nc2nc(N3CCCC3)c3ccccc3n2)cc1	Kir21 block -11 | hERG ctr inactive | KCNK9 inh-2 inactive | Kir21 ephys inh 46%
CN(C)C(CNC(=O)CCc1nc2cc(Cl)ccc2n(Cc2ccccc2)c1=O)c1ccccc1 (stereo not drawn)	Kir21 block -6.42 | hERG ctr 71.0% | KCNK9 inh-2 inactive | Kir21 ephys inh inactive
COc1cc(CNCc2ccccn2)ccc1OCc1ccc(Cl)cc1Cl	Kir21 block -5.96 | hERG ctr 65.0% | KCNK9 inh-2 inactive | Kir21 ephys inh 33.8%
Clc1ccc(-c2cc(C3CCNCC3)[nH]n2)cc1	Kir21 block -8.92 | hERG ctr inactive | KCNK9 inh-2 inactive | Kir21 ephys inh inactive
Cc1cc(C)c(C)c(S(=O)(=O)NCC(=O)Nc2ccccc2F)c1C	Kir21 block -6.93 | hERG ctr inactive | KCNK9 inh-2 inactive | Kir21 ephys inh inactive
Cc1cc(C)n2nc(C(=O)NNC(=O)c3ccccc3)nc2n1	none
Cc1ccc(S(=O)(=O)CCCS(=O)(=O)c2ccc(C)cc2)cc1	Kir21 block -5.7 | hERG ctr inactive | KCNK9 inh-2 inactive | Kir21 ephys inh 17%
Cc1ccc(NC(=O)c2ccc(Cn3cc(Cl)cn3)o2)c(C)c1	Kir21 block -10 | hERG ctr inactive | KCNK9 inh-2 inactive | Kir21 ephys inh 50.6%
COCCNCC(O)CON=C1c2ccccc2-c2ccccc21 (stereo not drawn)	Kir21 block -7.02 | hERG ctr inactive | KCNK9 inh-2 inactive | Kir21 ephys inh 18.7%
O=C(NC1CC1)c1cccc(NC(=O)C2CCCC2)c1	none (no result: Kir21 block, KCNQ1 act, KCNQ1 block, KCNK9 inh-1, hERG rescue)
CCOC(=O)C(=CNc1ccc(NC2=NCC(C)(C)S2)cc1)C(=O)OCC	Kir21 block -7.04 | hERG ctr inactive | KCNK9 inh-2 inactive | Kir21 ephys inh 22.1%
Cc1ccc([N+](=O)[O-])cc1S(=O)(=O)NCC1COc2ccccc2O1 (stereo not drawn)	Kir21 block -6.41 | hERG ctr inactive | KCNK9 inh-2 36.0% | Kir21 ephys inh 11.0%
CC(OC(=O)c1cccc(-n2cnnn2)c1)C(=O)Nc1cccc(Cl)c1 (stereo not drawn)	none | hERG ctr inactive | KCNK9 inh-2 inactive | Kir21 ephys inh inactive
Cc1cc(C)c2nc(N(CCCN(C)C)C(=O)c3ccc4c(c3)OCCO4)sc2c1	Kir21 block -6.43 | hERG ctr 66.0% | KCNK9 inh-2 inactive | Kir21 ephys inh inactive
CCCCN1C(=O)C(=Nc2cccc3cnccc23)c2ccccc21	Kir21 block -7.5, KCNK9 inh-1 -7.2 | hERG ctr inactive | KCNK9 inh-2 inactive | Kir21 ephys inh inactive
CCCn1c(-c2cccs2)nc2ccccc21	none
Clc1ccc(OCCOCCNCc2ccccc2)cc1Cl	Kir21 block -8.7 | hERG ctr 51% | KCNK9 inh-2 inactive | Kir21 ephys inh 42%

Assay outcomes as filed in PubChem BioAssay.
